Laboratory results from ChEMBL document CHEMBL1146561, “New sesterterpene sulfates from the sponge Darwinella australensis” (J Nat Prod, 2003).

Assays:
[1] = Inhibition of cell division in sea urchin fertilized egg; assay type: functional, Strongylocentrotus intermedius
Procedure, shortened: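 Fertilized eggs of the sea urchin Strongylocentrotus intermedius were scored for inhibition of cell division. IC50 is expressed in μg/mL.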

K562 = experiment: Cytotoxicity against human K562 cells by MTT assay; assay type: functional; details: read-out: LC50 (the source's name)
Procedure, shortened: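 Human leukemia K562 line; viability by MTT method; activity expressed as LC50 in μg/mL.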

Streptococcus sp. = experiment: Antimicrobial activity against Streptococcus sp. at 25 ug by paper-disk method; assay type: functional; details: read-out: IZ
Procedure, shortened: (§1)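 Paper-disk diffusion assay with 25 μg of sample applied. Activity was read as the diameter of the inhibition zone in mm.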

Candida albicans = experiment: Antimicrobial activity against Candida albicans at 25 ug by paper-disk method; assay type: functional; details: read-out: IZ; procedure, shortened: as §1
Escherichia coli = experiment: Antimicrobial activity against Escherichia coli at 25 ug by paper-disk method; assay type: functional; details: read-out: IZ; procedure, shortened: as §1
Bacillus subtilis = experiment: Antimicrobial activity against Bacillus subtilis at 25 ug by paper-disk method; assay type: functional; details: read-out: IZ; procedure, shortened: as §1
Staphylococcus aureus = experiment: Antimicrobial activity against Staphylococcus aureus at 25 ug by paper-disk method; assay type: functional; details: read-out: IZ; procedure, shortened: as §1

Compound	IC50 [1] [µg/mL]	CC50 (K562) [µg/mL]	zone of inhibition at 25 µg/disc (Streptococcus sp.) [mm]	zone of inhibition at 25 µg/disc (Candida albicans) [mm]	zone of inhibition at 25 µg/disc (Escherichia coli) [mm]	zone of inhibition at 25 µg/disc (Bacillus subtilis) [mm]	zone of inhibition at 25 µg/disc (Staphylococcus aureus) [mm]
C[C@H]1CC[C@H]2C(=CCCC2(C)C)[C@@]1(C)CCC(CCCC1=CC(=O)OC1)COS(=O)(=O)[O-].[Na+] (stereo not given in full) [HALISULPHATE 9]	50	> 100	< 3	< 3	< 3	< 3	< 3
COC1C=C(CCCC(CC[C@]2(C)C3=CCCC(C)(C)[C@H]3CC[C@@H]2C)COS(=O)(=O)[O-])C(=O)O1.[Na+] (stereo not given in full) [HALISULPHATE 10]	35	> 100	< 3	< 3	< 3	< 3	< 3
C[C@H]1CC[C@H]2C(=CC(=O)CC2(C)C)[C@@]1(C)CCC(CCCc1ccoc1)COS(=O)(=O)[O-].[Na+] (stereo not given in full) [HALISULPHATE 8]		> 100	< 3	< 3	< 3	< 3	< 3
